High-throughput results (PubChem BioAssay)
Wee1 stabilizer – Wee1 degradation inhibitors, primary screen, cell-based, HeLa, Wee1K328M-luciferase, luminescence. 1.2% of 220,000 active. reporter increase, % at 5 µM. HeLa Luc-Wee1K328M stability; 100% = proteasome inhibitor MG132 effect;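 active = activation above the mean of all tested compounds plus 3 SD, set per screening run, cut at about 8.8% in these data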;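 note: cells exposed to compound for 20 h before luminescence read; 0% = DMSO alone and 100% = MG132 at 30 µM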
RanGTP-Imp inh – inhibitors of RanGTP-importin-beta interaction, primary screen, biochemical, FRET, CFP-Ran, YFP-importin-beta, homogeneous; Ran GTPase (GTP-bound) - importin-beta complex; cell-free CFP-Ran/YFP-importin-beta FRET ratio; inhibition, % (concentration not given with the values); 1.1% of 300,000 active;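 active = more than half of the replicate wells show a fall in the fluorescence ratio signal beyond about 16%, limit read from the data, passing the limit was not always enough; inconclusive = exactly half of the replicate wells pass the set limit; inactive = fewer than half of replicates pass the limit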;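 note: 0% = DMSO wells and 100% = Ran loaded with GDP instead of GTP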
Runt-SMMHC FRET – inhibitors of RUNX1 Runt–CBFb-SMMHC binding, primary screen, biochemical, FRET, Cerulean-Runt, Venus-CBFb-SMMHC, uHTS; Cerulean-Runt/Venus-CBFb-SMMHC FRET ratio 530/480, 1 h; inhibition, % at 20 µM; 0.74% of 220,000 active; AID 1434, 2008;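 active = mean inhibition across duplicate retests at 20 µM reaching about 50%, limit read from the data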;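 note: 0% = DMSO wells and 100% = wells with excess untagged CBFb-SMMHC; inhibitors lower the FRET ratio by blocking Runt binding to CBFb-SMMHC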
Runt-CBFb FRET – inhibitors of RUNX1 Runt–CBFb binding, primary screen, biochemical, FRET, Cerulean-Runt, Venus-CBFb, uHTS. AID 1496, 2009. Cerulean-Runt/Venus-CBFb FRET ratio 530/480, 1 h. 0.46% of 220,000 active. inhibition, % at 20 µM. Runt-related transcription factor 1 (Homo sapiens) + Core-binding factor subunit beta …;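 active = inhibition over about 50% at 20 µM in the single-dose screen, limit read from the data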;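 note: 0% = DMSO wells and 100% = excess unlabeled CBFb competitor control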
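Assay system: Cerulean-Runt domain / Medium: Tris 50 mM pH 7.5, KCl, K2SO4, 0.01% BSA / Timing: protein complex preformed 1 h, compound exposure 1 h, room temperature, dark / Measured by: FRET, excitation 422 nm, emission at 530 and 480 nm / Evaluation: loss of energy transfer signal / Control set: 5 µM unlabeled CBFb as full-inhibition high control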
PHOSPHO1 block – PubChem AID 1565; Phosphoethanolamine/phosphocholine phosphatase (Homo sapiens), Q8TCT1; recombinant PHOSPHO1, absorbance phosphatase assay; inhibition, % at 13.3 µM; 1.1% of 290,000 active; in the data active = inhibition above about 60%
HMGR II inh – inhibitors of E. faecalis class II HMGR, primary screen, biochemical, Enterococcus faecalis | HMG-CoA reductase (Enterococcus faecalis, mvaE) | purified E. faecalis HMGR, NADPH absorbance 340 nm kinetic | inhibition, % at 10 µM | 0.41% of 190,000 active | AID 1066, 2008;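 active = inhibition above a set limit, the median over all tested compounds plus 3 SD, cut at about 9.5% in these data; inconclusive = no clear call, values can overlap the other calls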;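 note: enzyme runs in reverse so mevalonate oxidation gives rising NADPH absorbance; 0% = complete reaction with DMSO and 100% = background rate lacking mevalonate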
The depositor's hits bear a star; ? = inconclusive; . = no result given. Compounds with a hit are over-represented: about 3.4% of the library has one in this group of screens.

SMILES	Wee1 stabilizer	RanGTP-Imp inh	Runt-SMMHC FRET	Runt-CBFb FRET	PHOSPHO1 block	HMGR II inh
CCOC(=O)c1cc(NC(=O)CN2CCCC2)cc(C(=O)OCC)c1	.	1	.	.	39	.
c1ccc(Oc2ccc(-c3ccnc4nc(N5CCOCC5)nn34)cc2)cc1	9.3*	-2	-2	-3	50	-9
CC(=O)Nc1ccc(NC(=O)CN(c2ccc([N+](=O)[O-])cc2)S(=O)(=O)c2ccccc2)cc1	3	?	3	-3	67*	0
COc1cc(CC(NC(C)=O)C(=O)NC2CCN(C(=O)C3CC3)CC2)cc(OC)c1 (centres undefined)	1	-1	-3	-1	15	9.6*
N#C/C(=C(/O)CCCl)c1ccccn1	-1	21*	92*	49	27	-4
CC1=C(C(=O)OC(C)C)C(c2ccc(C)o2)NC(=O)N1 (centres undefined)	-1	6	0	1	-20	11*
CCOC(=O)CSc1nc2ccc(N3CCOCC3)cc2c(=O)n1Cc1ccccc1	2	?	3	8	60*	-3
Cc1ccc(C(=O)n2cnnc2N)cc1C	3	2	-3	-2	61*	-4
COCCNC(=O)c1n[nH]c2ccccc12	0	?	2	0	-32	-12
CN(Cc1ccccc1)c1nc(N)nc(Cl)c1C=O	-3	-2	0	2	12	14*
COc1ccc(Nc2nc(-c3sc(N)nc3C)cs2)cc1	-1	-4	7	13	68*	0
CCN(CC)S(=O)(=O)c1ccc(N2CCOCC2)c(NC(=O)c2ccc(NC(C)=O)cc2)c1	0	4	26	2	25	.
O=C(NCCC1=CCCCC1)c1cccc(S(=O)(=O)N2CCCCC2)c1	.	0	.	.	.	.
CCc1nn2c(=O)cc(COc3ccc(NC(=O)c4ccco4)cc3)nc2s1	.	?	.	.	32	.
Cc1ccc(C(c2sc3ncnn3c2O)N2CCC(C)CC2)cc1 (centres undefined)	-1	?	6	-1	-7	6
CCN(CC)c1ccc(NC(=O)c2nc3nc(C)cc(C(F)F)n3n2)cc1	0	4	4	9	78*	1
CCC1S/C(=C(\C#N)C(=O)NCc2ccco2)N(c2ccc(F)cc2)C1=O (centres undefined)	-1	0	0	-1	76*	4
O=C(N=NC(=O)c1ccc2c(O)n(CC3CCCO3)c(O)c2c1)c1cccnc1 (centres undefined)	2	7	0	0	34	.
CCN1C(=O)/C(=C\C=C\c2ccccc2[N+](=O)[O-])SC1=S	-1	.	-4	0	2	18*
CCCCCCOC(=O)C(C#N)c1nc2ccccc2nc1N1CCCCC1 (centres undefined)	-1	31*	-31	-8	0	-1
Cc1ccc(S(=O)(=O)c2nc(S(C)(=O)=O)sc2N2CC(C)OC(C)C2)cc1 (centres undefined)	.	-2	.	.	43	.
CCOC(=O)N1CCN(C(=O)c2cccc(-n3c(=S)[nH]c4cc(Cl)ccc4c3=O)c2)CC1	-3	-4	-5	-3	64*	1
N#CC1=C2SCN(Cc3ccco3)CN2C(=O)CC1c1c(F)cccc1Cl (centres undefined)	2	1	11	14	79*	-4
CCOC(=O)C1CCN(C(=O)CCS(=O)(=O)c2ccc3c(c2)n(C)c(=O)c(=O)n3C)CC1	.	-2	.	.	2	.
COc1ccc(Nc2c3c(c(C#N)c4nc5ccccc5n24)CCC3)cc1	1	-3	34	.	-131	-3
Cc1oc(-c2ccc(F)cc2)cc1-c1nn2c(-c3ccoc3C)nnc2s1	.	-1	12	30	98*	.
